ChEMBL document CHEMBL4428081, “Selective AKR1C3 Inhibitors Potentiate Chemotherapeutic Activity in Multiple Acute Myeloid Leukemia (AML) Cell Lines” (ACS Med Chem Lett, 2016)
Activity calls are given as the source filed them. The rule behind the calls is not given here.

How the values were obtained:
Format in all cases: functional, cell-based
HL-60(TB) = assay: Cytotoxicity against human HL-60(TB) cells at 10 uM after 48 hrs by sulforhodamine B assay
How it was run: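 Single-concentration (10 μM) test run within the National Cancer Institute 60 cancer cell line screen, with HL-60 as one panel member.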

ACHN = assay: Cytotoxicity against human ACHN cells at 10 uM after 48 hrs by sulforhodamine B assay
HL-60 = assay: Cytotoxicity against human HL60 cells assessed as reduction in cell viability up to 100 uM at 72 hrs by MTS assay
How it was run: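 HL-60 human acute promyelocytic leukemia cells exposed to AKR1C3 inhibitor alone, with no chemotherapeutic, over a range up to 100 μM. Lower working range was 0.1–1 μM. Read-out was cell viability relative to untreated control.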

MCF7 = assay: Cytotoxicity against human MCF7 cells at 10 uM after 48 hrs by sulforhodamine B assay
OVCAR-3 = assay: Cytotoxicity against human OVCAR3 cells at 10 uM after 48 hrs by sulforhodamine B assay
SK-MEL-5 = assay: Cytotoxicity against human SK-MEL-5 cells at 10 uM after 48 hrs by sulforhodamine B assay
Hs-578T = assay: Cytotoxicity against human Hs 578T cells at 10 uM after 48 hrs by sulforhodamine B assay
SR = assay: Cytotoxicity against human SR cells at 10 uM after 48 hrs by sulforhodamine B assay
How it was run: (§1)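 NCI 60 cancer cell line panel screen run at a single concentration of 10 μM.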

SK-MEL-2 = assay: Cytotoxicity against human SK-MEL-2 cells at 10 uM after 48 hrs by sulforhodamine B assay
HCC 2998 = assay: Cytotoxicity against human HCC2998 cells at 10 uM after 48 hrs by sulforhodamine B assay
SF-539 = assay: Cytotoxicity against human SF539 cells at 10 uM after 48 hrs by sulforhodamine B assay
UACC-62 = assay: Cytotoxicity against human UACC62 cells at 10 uM after 48 hrs by sulforhodamine B assay; how it was run: as §1
COLO 205 = assay: Cytotoxicity against human COLO205 cells at 10 uM after 48 hrs by sulforhodamine B assay
CCRF-CEM = assay: Cytotoxicity against human CCRF-CEM cells at 10 uM after 48 hrs by sulforhodamine B assay
TK-10 = assay: Cytotoxicity against human TK10 cells at 10 uM after 48 hrs by sulforhodamine B assay; how it was run: as §1
OVCAR-4 = assay: Cytotoxicity against human OVCAR4 cells at 10 uM after 48 hrs by sulforhodamine B assay
MDA-MB-231 = assay: Cytotoxicity against human MDA-MB-231 cells at 10 uM after 48 hrs by sulforhodamine B assay
HCT-116 = assay: Cytotoxicity against human HCT116 cells at 10 uM after 48 hrs by sulforhodamine B assay
A498 = assay: Cytotoxicity against human A498 cells at 10 uM after 48 hrs by sulforhodamine B assay
CAKI-1 = assay: Cytotoxicity against human Caki1 cells at 10 uM after 48 hrs by sulforhodamine B assay
NCI-H23 = assay: Cytotoxicity against human NCI-H23 cells at 10 uM after 48 hrs by sulforhodamine B assay
SNB-19 = assay: Cytotoxicity against human SNB19 cells at 10 uM after 48 hrs by sulforhodamine B assay; how it was run: as §1
RPMI-8226 = assay: Cytotoxicity against human RPMI8226 cells at 10 uM after 48 hrs by sulforhodamine B assay
PC-3 = assay: Cytotoxicity against human PC3 cells at 10 uM after 48 hrs by sulforhodamine B assay
A549 = assay: Cytotoxicity against human A549/ATCC cells at 10 uM after 48 hrs by sulforhodamine B assay
MDA-MB-435 = assay: Cytotoxicity against human MDA-MB-435 cells at 10 uM after 48 hrs by sulforhodamine B assay
NCI-H322M = assay: Cytotoxicity against human NCI-H322M cells at 10 uM after 48 hrs by sulforhodamine B assay
M14 = assay: Cytotoxicity against human M14 cells at 10 uM after 48 hrs by sulforhodamine B assay
KG-1a = assay: Cytotoxicity against human KG1a cells expressing AKR1C3 assessed as reduction in cell viability at >25 uM at 72 hrs by MTS assay
UACC-257 = assay: Cytotoxicity against human UACC257 cells at 10 uM after 48 hrs by sulforhodamine B assay; how it was run: as §1
T47D = assay: Cytotoxicity against human T47D cells at 10 uM after 48 hrs by sulforhodamine B assay; how it was run: as §1
U-251 = assay: Cytotoxicity against human U251 cells at 10 uM after 48 hrs by sulforhodamine B assay; how it was run: as §1
SN12C = assay: Cytotoxicity against human SN12C cells at 10 uM after 48 hrs by sulforhodamine B assay
MDA-MB-468 = assay: Cytotoxicity against human MDA-MB-468 cells at 10 uM after 48 hrs by sulforhodamine B assay
K562 = assay: Cytotoxicity against human K562 cells at 10 uM after 48 hrs by sulforhodamine B assay
OVCAR-8 = assay: Cytotoxicity against human OVCAR8 cells at 10 uM after 48 hrs by sulforhodamine B assay
OVCAR-5 = assay: Cytotoxicity against human OVCAR5 cells at 10 uM after 48 hrs by sulforhodamine B assay
786-0 = assay: Cytotoxicity against human 786-0 cells at 10 uM after 48 hrs by sulforhodamine B assay
NCI/ADR-RES = assay: Cytotoxicity against human NCI-ADR-RES cells at 10 uM after 48 hrs by sulforhodamine B assay
IGROV-1 = assay: Cytotoxicity against human IGROV1 cells at 10 uM after 48 hrs by sulforhodamine B assay
HCT-15 = assay: Cytotoxicity against human HCT15 cells at 10 uM after 48 hrs by sulforhodamine B assay

SMILES: CC(C)=CCc1cc(/C=C/C(=O)O)ccc1OC(=O)CCc1ccccc1
- Activity (HL-60(TB)): inactive
- Activity (ACHN): inactive
- Activity (HL-60): inactive
- Activity (MCF7): inactive
- Activity (OVCAR-3): inactive
- Activity (SK-MEL-5): inactive
- Activity (Hs-578T): inactive
- Activity (SR): inactive
- Activity (SK-MEL-2): inactive
- Activity (HCC 2998): inactive
- Activity (SF-539): inactive
- Activity (UACC-62): inactive
- Activity (COLO 205): inactive
- Activity (CCRF-CEM): inactive
- Activity (TK-10): inactive
- Activity (OVCAR-4): inactive
- Activity (MDA-MB-231): inactive
- Activity (HCT-116): inactive
- Activity (A498): inactive
- Activity (CAKI-1): inactive
- Activity (NCI-H23): inactive
- Activity (SNB-19): inactive
- Activity (RPMI-8226): inactive
- Activity (PC-3): inactive
- Activity (A549): inactive
- Activity (MDA-MB-435): inactive
- Activity (NCI-H322M): inactive
- Activity (M14): inactive
- Activity (KG-1a): Active
- Activity (UACC-257): inactive
- Activity (T47D): inactive
- Activity (U-251): inactive
- Activity (SN12C): inactive
- Activity (MDA-MB-468): inactive
- Activity (K562): inactive
- Activity (OVCAR-8): inactive
- Activity (OVCAR-5): inactive
- Activity (786-0): inactive
- Activity (NCI/ADR-RES): inactive
- Activity (IGROV-1): inactive
- Activity (HCT-15): inactive
